Compounds with a hit are over-represented: about 0.58% of the library has one in this group of screens.
PDI inh – blocks human protein disulfide isomerase activity | P07237 | PDI insulin aggregation turbidity, A650, 90 min | inhibition, % at 10 µM | 0.052% of 350,000 active;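 active = mean inhibition across replicates of 30% or more, whatever share of single replicates reach that level; inconclusive = mean inhibition below 30% while every single replicate reaches 30%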
miR-122 sensor – blocks miR-122 activity in Huh7 sensor cells. activation (reporter increase), % at 12.5 µM. 0.3% of 340,000 active. Huh7 miR-122 Renilla luciferase sensor, 48 h; neutral wells = 0, positive control = 100. AID 602342;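 active = mean replicate activation score at least 90 and every replicate individually at or above 90; inconclusive = only one of the two criteria met; inactive = neither criterion met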;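 note: higher luciferase means less miR-122 activity so hits act as miR-122 inhibitors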
Cneo AK release – causes C. neoformans cell lysis. 0.2% of 360,000 active. AID 651654. adenylate kinase release luminescence, 4 h; normalised: neutral wells 0, clomiphene wells 100. lysis activity, % at 15 µM;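 active = mean lysis activity across replicates of at least 80%, whatever share of replicates individually reach that level; inactive = mean lysis activity below 80%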
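Material – Cryptococcus neoformans yeast cells · Quantity – 5 × 10^6 yeast cells/mL · Buffer or medium – YPD medium · Compound – single dose · Timing – 4 h static compound exposure, 37 °C, read 1 h post-reagent · Signal – adenylate kinase release luminescence · Read-out basis – lysis from increased AK signal · Benchmarks – Clomiphene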
PglD inh – PglD (C. jejuni) enzyme inhibition | AID 602405 | inhibition, % at 12.5 µM | purified PglD enzyme, DTNB colorimetric CoA detection | 0.098% of 360,000 active; in the data active = inhibition above about 16%, passing the limit was not always enough; inconclusive = no clear call, values can overlap the other calls
ERp5 inh – blocks human ERp5 reductase activity on insulin; AID 651711; Q15084; ERp5 insulin aggregation, absorbance 650 nm, 90 min; inhibition, % at 9.99 µM; 0.05% of 350,000 active;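 active = mean replicate inhibition above about 25%, with every replicate also reaching it, limit read from the data, passing the limit was not always enough; inconclusive = only one of those two criteria met; inactive = neither criterion met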
Target sequence (Q15084 whole entry, looked up): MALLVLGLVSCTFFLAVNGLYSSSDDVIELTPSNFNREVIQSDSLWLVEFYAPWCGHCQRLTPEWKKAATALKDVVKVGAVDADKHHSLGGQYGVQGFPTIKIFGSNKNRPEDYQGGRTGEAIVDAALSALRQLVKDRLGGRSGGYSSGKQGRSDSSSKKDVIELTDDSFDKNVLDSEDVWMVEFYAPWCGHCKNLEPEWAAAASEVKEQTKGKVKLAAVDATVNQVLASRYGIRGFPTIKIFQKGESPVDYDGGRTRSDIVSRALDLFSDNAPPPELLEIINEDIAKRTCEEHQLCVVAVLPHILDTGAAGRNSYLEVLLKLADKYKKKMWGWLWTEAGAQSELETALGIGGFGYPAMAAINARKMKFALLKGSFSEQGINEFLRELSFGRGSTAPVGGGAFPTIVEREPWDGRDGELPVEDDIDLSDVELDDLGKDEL
PvdQ inh – P. aeruginosa PvdQ acylase inhibition | purified PvdQ acylase, fluorescence plate reader | inhibition, % at 10 µM | 0.063% of 340,000 active | AID 488965; in the data active = inhibition above about 30%, passing the limit was not always enough; inconclusive = no clear call, values can overlap the other calls
miR-27b qPCR – alters miR-27b levels in Huh7 cells, selectivity for miR-122 inhibitors. shares compounds with miR-122 sensor. Huh7 miR-27b levels, qRT-PCR, 48 h. relative miR-27b level (unnormalised ratio), ratio at 35 µM. 35 tested, under 10 active;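 active = compounds lowering miR-27b whose fitted half-maximal dose is at most twice their top tested dose; inconclusive = flat curve with moderate drop, or poor fit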
PglD confirm – blocks Campylobacter jejuni PglD acetyltransferase activity; shares compounds with PglD inh; Purified C. jejuni PglD, DTNB absorbance 412 nm; inhibition, % at 20 µM; 320 tested, under 10 active;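 active = mean inhibition across replicates of at least 20% with every single replicate also at 20% or more; inconclusive = mean inhibition at least 20% but some replicate falls below 20%; inactive = mean inhibition under 20% and not all replicates reach it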;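 note: initial rate of CoA release by acetyl transfer from AcCoA to the UDP-4-amino sugar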
Numbers stand for hits; – = inactive; ? = inconclusive; · = not tested or not shown.

SMILES	PDI inh	miR-122 sensor	Cneo AK release	PglD inh	ERp5 inh	PvdQ inh	others
COc1ccc(S(=O)(=O)NCCN2CCOCC2)c2ccccc12	–	?	–	–	·	–	miR-27b qPCR=–
C/C=C/c1ccc2c(c1)O[C@@H](CN(C)C(=O)CN(C)C)[C@@H](C)CN([C@@H](C)CO)S2(=O)=O	·	–	–	–	–	·
CCC(C)[C@H](NC(=O)NC1CC1)C(=O)O (some centres not stated)	–	–	–	27	–	–	PglD confirm=–
COc1ccc(S(=O)(=O)Nc2cccc(C)c2C)c2cccnc12	–	·	–	–	–	–
O=C(Nc1ccc2ccccc2c1)c1ccccc1Cl	–	–	–	–	–	·
COc1ccc(N2CCN(CCC(O)c3ccc4ccccc4c3)CC2)cc1 (configuration not stated)	–	–	–	29	–	–	PglD confirm=–
COc1ccc(S(=O)(=O)N2CCN(CCOc3ccc(Br)cc3)CC2)cc1OC	–	–	–	–	–	–
CCC(NC(=O)NCc1cccnc1)(C(F)(F)F)C(F)(F)F	–	–	–	20	·	–	PglD confirm=–
Cc1cc(C)c(S(=O)(=O)NCCOc2ccccc2)c(C)c1-n1cnnn1	–	–	–	–	–	–
COc1ccc(OC)c(C(=O)CN2CCN(S(=O)(=O)c3ccc(Br)cc3)CC2)c1	–	–	–	21	·	–	PglD confirm=–
Cc1ccccc1Cn1c(=O)n(Cc2ccco2)c(=O)c2ccccc21	–	–	–	42	·	–	PglD confirm=–
Cn1c2ccccc2c2nnc(SCC(N)=O)nc21	–	–	–	47	–	–	PglD confirm=–
Cc1cccc(Cn2c(=O)n(Cc3ccco3)c(=O)c3ccccc32)c1	–	–	–	–	·	–
CCCCCn1c(=O)c(Cc2ccccc2)c(O)c2ccccc21	–	–	–	22	·	–	PglD confirm=–
CC(=O)N1C[C@H]2[C@@H](c3ccccc31)[C@@H](CO)N2C(=O)c1ccc(F)cc1	·	–	–	–	–	·
O=S(=O)(c1ccc2c(c1)CCCN2)N1CCC[C@@H]2CCCC[C@H]21	·	·	·	·	·	·	miR-27b qPCR=–
Cc1noc(C)c1NC(=O)Nc1ccc2c(c1)C(=O)N([C@@H](C)CO)C[C@H](C)[C@@H](CN(C)Cc1ccc(C(F)(F)F)cc1)OCCCC[C@H](C)O2	·	–	–	–	–	·
Cc1cc(C)c(S(=O)(=O)NC(C)C)c(C)c1-n1cnnn1	–	91	–	–	–	–	miR-27b qPCR=–
CCCn1c(=O)c(Cc2ccccc2)c(O)c2ccccc21	–	–	–	–	·	–
Cc1ccc(C(=O)C2Oc3ccccc3C3CC(c4ccc(C)cc4)=NN23)cc1 (configuration not stated)	–	152	–	–	–	–	miR-27b qPCR=–
O=S(=O)(c1ccc2c(c1)CCN2)N1CCOCC1	–	·	–	–	–	–
CCC1CCC2(CC1)NC(=O)N(CC(=O)NCc1ccc(Cl)cc1)C2=O (configuration not stated)	–	–	–	–	–	–
O=C(NCCCN=C1NS(=O)(=O)c2ccccc21)c1ccncc1	–	–	–	25	·	–	PglD confirm=–
CCN(CC)C(=O)CN(c1cc2c(cc1OC)oc1ccccc12)S(=O)(=O)c1ccccc1	–	100	–	–	·	–	miR-27b qPCR=–
CC(=O)N1[C@@H]2Cn3c(cccc3=O)[C@H]1[C@@H](C(=O)NCC1CCCCC1)[C@@H]2CO	·	–	–	–	–	·
SMILES	PDI inh	miR-122 sensor	Cneo AK release	PglD inh	ERp5 inh	PvdQ inh	others
CCOC(=O)CSc1nnc2c3ccccc3n(C)c2n1	–	–	–	–	–	–
CC1CCC2(CC1)NC(=O)N(CC(=O)NCc1ccc(Cl)cc1)C2=O (configuration not stated)	–	–	–	21	–	–	PglD confirm=–
S=C(Nc1ccc(Cl)cc1Cl)NC1CCCCC1	–	133	–	–	·	–	miR-27b qPCR=–
Cc1ccc(C)c(S(=O)(=O)Nc2ccc(O)cc2)c1	–	–	–	–	·	–
COc1ccc(C(CCN2CCN(c3ccccc3)CC2)c2c(O)cc(OC)cc2OC)cc1 (configuration not stated)	–	–	–	–	·	–
O=C(NCCCN=C1NS(=O)(=O)c2ccccc21)c1ccc(F)cc1	–	–	–	–	–	–
CCCCOCCCNC(=O)N[C@H](C(=O)O)C(C)CC (some centres not stated)	–	–	–	–	–	–
COc1cccc(NC(=O)N[C@@H]2CC[C@H](CC(=O)Nc3ccc(-c4ccccc4)cc3)O[C@@H]2CO)c1	·	–	–	–	–	·
COc1ccc(C(C)(C)C)cc1S(=O)(=O)NCC1CCCO1 (configuration not stated)	–	170	–	–	–	–	miR-27b qPCR=–
COc1ccc(S(=O)(=O)Nc2ccc(OC(F)F)cc2)c2cccnc12	·	·	·	·	·	·	miR-27b qPCR=–
CNC[C@H]1Oc2ccc(NC(=O)Cn3cnnn3)cc2C(=O)N([C@H](C)CO)C[C@@H]1C	·	–	–	–	–	·
Cc1ccc(C)c(S(=O)(=O)Nc2ccc(-n3cnnn3)cc2)c1	–	183	–	–	·	–	miR-27b qPCR=–
C[C@@H]1CN([C@H](C)CO)C(=O)c2cc(NC(=O)Nc3cccc4ccccc34)ccc2O[C@@H](C)CCCCO[C@H]1CN(C)S(=O)(=O)c1ccc(F)cc1	·	–	–	–	–	·
CC(C)C#Cc1ccc2c(c1)O[C@H](CN(C)CC1CCOCC1)[C@@H](C)CN([C@@H](C)CO)S2(=O)=O	·	–	–	–	–	·
COc1ccc(N(CC(=O)Nc2cccc(C(C)=O)c2)S(=O)(=O)c2ccc(NC(C)=O)cc2)cc1	–	·	–	77	–	–	PglD confirm=–
CCCNC(=O)C[C@@H]1CC[C@H]2[C@H](COc3ccc(NC(=O)c4cccc(C(F)(F)F)c4)cc3C(=O)N2C)O1	·	–	–	–	–	·
COCCNC(=O)Cc1ccc(F)cc1	–	·	·	·	–	–
CC(C)NC(=O)N1C[C@H]2[C@@H](c3ccccc31)[C@H](CO)N2C(=O)c1ccc(F)cc1	·	–	–	–	–	·
O=C(CC(=O)NCc1cccnc1)NCc1cccnc1	–	–	–	–	·	–
COc1cc(S(=O)(=O)NC2CCCC2)c(OC)cc1C	–	?	–	–	–	–
O=C(N[C@H]1CC[C@@H](CCNC(=O)C2CCC2)O[C@H]1CO)c1ccccn1	·	·	–	–	–	·
COC(=O)c1cc(S(=O)(=O)Nc2cc(OC)cc(OC)c2)cn1C	–	153	–	–	–	–	miR-27b qPCR=–
COCCNC(=O)CCCC(=O)NCCOC	–	–	–	35	·	–	PglD confirm=–
Cc1cc(S(=O)(=O)NC2CCCCC2)c(C)s1	–	260	·	–	–	–	miR-27b qPCR=–
O=C(Nc1ccc2ccccc2c1)c1ccc(Cl)cc1Cl	–	·	–	–	–	–	miR-27b qPCR=–

Screens deposited in PubChem BioAssay by Broad Institute.
